Measurements reported in ChEMBL document CHEMBL1140035, “4"-Benzoylureido-TSAO derivatives as potent and selective non-nucleoside HCMV inhibitors. Structure-activity relationship and mechanism of antiviral action” (J Med Chem, 2008).
In brackets after ≈: the same amount, converted by molar mass.

Key:
[1] = Cytotoxicity against HEL cells assessed as alteration in cell morphology after 3 days; type: cell-based; settings: human
Outline: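 Minimum cytotoxic concentration: the lowest compound concentration causing a microscopically detectable alteration of HEL cell morphology.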

[2] = tested on: Human betaherpesvirus 5; experiment: Antiviral activity against HCMV Davis in HEL cells assessed as reduction of virus-induced cytopathogenicity after 7 days; type: functional, organism-based; settings: Human betaherpesvirus 5, Davis, 168 h
Outline: (§1)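 Confluent HEL fibroblasts were infected with strain AD-169 or Davis at 100 PFU/well. After 2 h, residual virus was removed and medium with serial compound concentrations was added, in duplicate. Plates were held 7 days at 37 °C, fixed with ethanol, and scored microscopically for virus-induced cytopathicity. EC50 is the concentration reducing cytopathicity by 50%.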

[3] = tested on: Human betaherpesvirus 5; experiment: Antiviral activity against HCMV AD169 in HEL cells assessed as reduction of virus-induced cytopathogenicity after 7 days; type: functional, organism-based; settings: Human betaherpesvirus 5, AD169, HEL, 168 h; outline: as §1
[4] = Cytotoxicity against HEL cells assessed as reduction in cell growth after 3 days; type: cell-based; settings: human
Outline: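 HEL cells were seeded at 5 × 10³ cells/well and allowed to proliferate for 24 h. Compound-containing medium was then added at several concentrations for 3 days at 37 °C. Cells were counted with a Coulter counter. CC50, the concentration reducing cell growth by 50% versus untreated controls, was read from plots of cell number (% of control) against concentration.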

[5] = tested on: Human betaherpesvirus 5; experiment: Antiviral activity against (S)-3-hydroxy-2-phosphonomethoxypropyl cytosine-resistant HCMV with DNA polymerase mutant in HEL cells assessed as reduction of virus-induced cytopathogenicity; type: functional, organism-based; settings: Human betaherpesvirus 5, HEL
Outline: (§2)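 Resistant mutants raised in vitro by serial passage of HCMV AD-169 under rising drug concentrations. Confluent HEL fibroblasts infected at 100 PFU/well for 2 h, then the inoculum was removed. Cells were kept with serial compound concentrations in duplicate for 7 days at 37 °C. After ethanol fixation, cytopathicity was scored microscopically. EC50 is the concentration halving virus-induced cytopathicity.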

[6] = tested on: Human betaherpesvirus 5; experiment: Antiviral activity against ganciclovir-resistant HCMV with DNA polymerase mutant in HEL cells assessed as reduction of virus-induced cytopathogenicity; type: functional, organism-based; settings: Human betaherpesvirus 5, HEL; outline: as §2
[7] = tested on: Human betaherpesvirus 5; experiment: Antiviral activity against foscarnet-resistant HCMV with DNA polymerase mutant in HEL cells assessed as reduction of virus-induced cytopathogenicity; type: functional, organism-based; settings: Human betaherpesvirus 5, HEL; outline: as §2
[8] = tested on: Human betaherpesvirus 5; experiment: Antiviral activity against (S)-3-hydroxy-2-phosphonomethoxypropyl adenine-resistant HCMV with DNA polymerase mutant in HEL cells assessed as reduction of virus-induced cytopathogenicity; type: functional, organism-based; settings: Human betaherpesvirus 5, HEL; outline: as §2
[9] = tested on: Human betaherpesvirus 5; experiment: Antiviral activity against HCMV 530 with […] and DNA polymerase mutation in HEL cells assessed as reduction of virus-induced cytopathogenicity; type: functional, organism-based; settings: Human betaherpesvirus 5, HEL
Outline: (§3)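 Drug-resistant HCMV clinical isolates from immunocompromised patients, carrying UL97 and/or DNA polymerase mutations. Confluent HEL fibroblasts infected at 100 PFU/well for 2 h, then residual virus was removed. Medium with serial compound concentrations added in duplicate for 7 days at 37 °C. After ethanol fixation, cytopathicity was scored microscopically. EC50 is the concentration reducing cytopathicity by 50%.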

[10] = tested on: Human betaherpesvirus 5; experiment: Antiviral activity against acyclovir-resistant HCMV with DNA polymerase mutant in HEL cells assessed as reduction of virus-induced cytopathogenicity; type: functional, organism-based; settings: Human betaherpesvirus 5, HEL; outline: as §2
[11] = tested on: Human betaherpesvirus 5; experiment: Antiviral activity against HCMV 6 with […] mutation in HEL cells assessed as reduction of virus-induced cytopathogenicity; type: functional, organism-based; settings: Human betaherpesvirus 5, HEL; outline: as §3
[12] = tested on: Human betaherpesvirus 5; experiment: Antiviral activity against HCMV 521 with […] and DNA polymerase mutation in HEL cells assessed as reduction of virus-induced cytopathogenicity; type: functional, organism-based; settings: Human betaherpesvirus 5, HEL; outline: as §3

Structure (SMILES) | MCC at 72 h [1] [µM] | EC50 [2] [µM] | EC50 [3] [µM] | CC50 at 72 h [4] [µM] | EC50 [5] [µg/mL] | EC50 [6] [µg/mL] | EC50 [7] [µg/mL] | EC50 [8] [µg/mL] | EC50 [9] [µg/mL] | EC50 [10] [µg/mL] | EC50 [11] [µg/mL] | EC50 [12] [µg/mL]
Cc1cn([C@@H]2O[C@H](COC(=O)c3ccccc3)[C@@]3(OS(=O)(=O)C=C3NC(=O)NC(=O)c3ccccc3)[C@H]2O)c(=O)n(C)c1=O | > 100 | > 100 | > 100 | > 100 |  |  |  |  |  |  |  | 
CCOC(=O)NC(=O)NC1=CS(=O)(=O)O[C@@]12[C@@H](CO[Si](C)(C)C(C)(C)C)O[C@@H](n1cc(C)c(=O)n(C)c1=O)[C@@H]2O[Si](C)(C)C(C)(C)C | 10 | 2.8 | 2.3 | 14 |  |  |  |  |  |  |  | 
Cc1cn([C@@H]2O[C@H](CO[Si](C)(C)C(C)(C)C)[C@@]3(OS(=O)(=O)C=C3NC(=O)Nc3ccccc3)[C@H]2O[Si](C)(C)C(C)(C)C)c(=O)n(C)c1=O | 1.4 | 0.38 | ≥ 0.14 | 1.3 |  |  |  |  |  |  |  | 
Cc1cn([C@@H]2O[C@H](COC(=O)c3ccccc3)[C@@]3(OS(=O)(=O)C=C3NC(=O)NC(=O)c3ccccc3)[C@H]2O[Si](C)(C)C(C)(C)C)c(=O)n(C)c1=O | ≥ 5 | 2.2 | 2.2 | 100 |  |  |  |  |  |  |  | 
CCOC(=O)CNC(=O)NC1=CS(=O)(=O)O[C@@]12[C@@H](CO[Si](C)(C)C(C)(C)C)O[C@@H](n1cc(C)c(=O)n(C)c1=O)[C@@H]2O[Si](C)(C)C(C)(C)C | 16 | > 3.2 | > 3.2 | 13 |  |  |  |  |  |  |  | 
Nc1nc2c(ncn2COC(CO)CO)c(=O)[nH]1 [GANCICLOVIR] |  |  |  |  | 4.9 (≈ 19.2 µM) | 7.6 (≈ 29.8 µM) | 1.5 (≈ 5.88 µM) | 9.1 (≈ 35.7 µM) | 6.2 (≈ 24.3 µM) | 0.54 (≈ 2.12 µM) | 9.4 (≈ 36.8 µM) | 6 (≈ 23.5 µM)
CCNC(=O)NC1=CS(=O)(=O)O[C@@]12[C@@H](CO[Si](C)(C)C(C)(C)C)O[C@@H](n1cc(C)c(=O)n(C)c1=O)[C@@H]2O[Si](C)(C)C(C)(C)C | ≥ 3.2 | 2 | 1.8 | 10 |  |  |  |  |  |  |  | 
Cc1cn([C@@H]2O[C@H](CO)[C@@]3(OS(=O)(=O)C=C3NC(=O)NC(=O)c3ccccc3)[C@H]2O[Si](C)(C)C(C)(C)C)c(=O)n(C)c1=O | 20 | > 4 | > 4 | 16 |  |  |  |  |  |  |  | 
Cc1cn([C@@H]2O[C@H](CO[Si](C(C)C)(C(C)C)C(C)C)[C@@]3(OS(=O)(=O)C=C3NC(=O)NC(=O)c3ccccc3)[C@H]2O[Si](C)(C)C(C)(C)C)c(=O)n(C)c1=O | ≥ 100 | 4.2 | 6.3 | > 100 |  |  |  |  |  |  |  | 
Cc1cn([C@@H]2O[C@H](CO[Si](C)(C)C(C)(C)C)[C@@]3(OS(=O)(=O)C=C3NC(=O)NCc3ccccc3)[C@H]2O[Si](C)(C)C(C)(C)C)c(=O)n(C)c1=O | 4 | 1.1 | 1.3 | 4.1 |  |  |  |  |  |  |  | 
CC(=O)O[C@H]1[C@H](n2cc(C)c(=O)n(C)c2=O)O[C@H](COC(=O)c2ccccc2)[C@@]12OS(=O)(=O)C=C2NC(=O)NC(=O)c1ccccc1 | > 100 | > 100 | > 100 | > 100 |  |  |  |  |  |  |  | 
Cc1cn([C@@H]2O[C@H](CO[Si](C)(C)C(C)(C)C)[C@@]3(OS(=O)(=O)C=C3NC(N)=O)[C@H]2O[Si](C)(C)C(C)(C)C)c(=O)n(C)c1=O | 16 | 2 | > 3.2 | 11 |  |  |  |  |  |  |  | 
Cc1cn([C@@H]2O[C@H](CO[Si](C)(C)C(C)(C)C)[C@@]3(OS(=O)(=O)C=C3NC(=O)N(C(=O)Nc3ccccc3)c3ccccc3)[C@H]2O[Si](C)(C)C(C)(C)C)c(=O)n(C)c1=O | 46 | > 10 | 15 | 13 |  |  |  |  |  |  |  | 
